These results are taken from ChEMBL document CHEMBL1145777 (J Med Chem, 2003).

Each structure is given as a SMILES string.

Test [1] concerns the target Kappa-type opioid receptor (Cavia porcellus) (UniProt P41144). Description: Ratio of binding affinity of Opioid receptor kappa 1 to Opioid receptor mu 1 to Opioid receptor delta 1; kappa:mu:delta = 36:14:1.
The target in test [2] is Mu-type opioid receptor (Cavia porcellus, UniProt P97266). Put plainly: Binding affinity towards Opioid receptor mu 1 from guinea pig brain using [3H]DAMGO as radioligand.
Sequence of Mu-type opioid receptor (Cavia porcellus, UniProt P97266) (P97266 whole entry): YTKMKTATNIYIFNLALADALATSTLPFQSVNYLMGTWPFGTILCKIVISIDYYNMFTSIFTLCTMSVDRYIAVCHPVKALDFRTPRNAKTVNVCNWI
Test [3] has as its target Kappa-type opioid receptor (Cavia porcellus, UniProt P41144). Put plainly: Binding affinity towards Opioid receptor kappa 1 from guinea pig brain using [3H]U-69593 as radioligand. The method in brief:
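Uses 1 nM [3H]U69,593 with guinea pig brain membrane protein (500 µg), 12 concentrations, 50 mM Tris-HCl pH 7.5, 60 min at 25 °C. Nonspecific binding with 10 µM naloxone. Filters pre-soaked in 0.1% polyethylenimine; bound label counted.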

Test [4] concerns the target Kappa-type opioid receptor (Cavia porcellus) (UniProt P41144). Description: Ratio of binding affinity of Opioid receptor kappa 1 to Opioid receptor mu 1 to Opioid receptor delta 1; kappa:mu:delta = 10:9:1.
Test [5] shares this target. Put plainly: Ratio of binding affinity of Opioid receptor kappa 1 to Opioid receptor mu 1 to Opioid receptor delta 1; kappa:mu:delta = 9:1:1.
Test [6] shares this target. Put plainly: Ratio of binding affinity of Opioid receptor kappa 1 to Opioid receptor mu 1 to Opioid receptor delta 1; kappa:mu:delta = 5:3:1.
Test [7] in a line: Binding affinity towards Opioid receptor delta 1 from guinea pig brain using [3H]naltrindole as radioligand.
The target of test [8] is Kappa-type opioid receptor (Cavia porcellus) (UniProt P41144). Description: Ratio of binding affinity of Opioid receptor kappa 1 to Opioid receptor mu 1 to Opioid receptor delta 1; kappa:mu:delta = 12:4:1.
Sequence of Kappa-type opioid receptor (Cavia porcellus) (P41144 whole entry): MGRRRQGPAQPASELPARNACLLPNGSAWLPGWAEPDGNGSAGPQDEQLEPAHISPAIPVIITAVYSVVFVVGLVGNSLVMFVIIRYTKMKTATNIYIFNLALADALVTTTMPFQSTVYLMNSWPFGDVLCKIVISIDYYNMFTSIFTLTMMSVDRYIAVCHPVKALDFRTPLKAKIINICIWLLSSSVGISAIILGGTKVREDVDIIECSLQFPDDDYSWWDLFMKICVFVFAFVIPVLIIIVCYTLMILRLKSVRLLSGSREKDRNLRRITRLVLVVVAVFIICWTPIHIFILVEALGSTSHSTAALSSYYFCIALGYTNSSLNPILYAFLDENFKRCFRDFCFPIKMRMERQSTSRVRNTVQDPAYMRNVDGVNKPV
The target is the same in test [9]. Put plainly: Ratio of binding affinity of Opioid receptor kappa 1 to Opioid receptor mu 1 to Opioid receptor delta 1; kappa:mu:delta = 7:3:1.
Test [10] has as its target Mu-type opioid receptor (Homo sapiens, UniProt P35372). Put plainly: Incorporation of [35S]GTP-gamma-S, into CHO membranes expressing human Opioid receptor mu 1. In kind it is functional. (In general: GTPγS is a poorly hydrolysed GTP analogue; its binding reports G protein activation.)
Test [11] has as its target Kappa-type opioid receptor (Homo sapiens, UniProt P41145). Description: Incorporation of [35S]GTP-gamma-S, into CHO membranes expressing human Opioid receptor kappa 1. In kind it is functional.
The target in test [12] is Kappa-type opioid receptor (Cavia porcellus) (UniProt P41144). Put plainly: Ratio of binding affinity of Opioid receptor kappa 1 to Opioid receptor mu 1 to Opioid receptor delta 1; kappa:mu:delta = 45:12:1.
Test [13] has the same target. Put plainly: Ratio of binding affinity of Opioid receptor kappa 1 to Opioid receptor mu 1 to Opioid receptor delta 1; kappa:mu:delta = 26:81:1.
Test [14] has the same target. Description: Ratio of binding affinity of Opioid receptor kappa 1 to Opioid receptor mu 1 to Opioid receptor delta 1; kappa:mu:delta = 4:3:1.
The target is the same in test [15]. Description: Ratio of binding affinity of Opioid receptor kappa 1 to Opioid receptor mu 1 to Opioid receptor delta 1; kappa:mu:delta = 13:10:1.
The target is the same in test [16]. Description: Ratio of binding affinity of Opioid receptor kappa 1 to Opioid receptor mu 1 to Opioid receptor delta 1; kappa:mu:delta = 15:18:1.
For test [17] the target is unchanged. Put plainly: Ratio of binding affinity of Opioid receptor kappa 1 to Opioid receptor mu 1 to Opioid receptor delta 1; kappa:mu:delta = 12:38:1.

As usually defined, the Ki is a measure of affinity in units of concentration, obtained from inhibition or displacement. Read a low Ki as higher affinity. One may read the Emax as the maximal effect, on the per cent scale that the assay sets.

Sequence of Kappa-type opioid receptor (Cavia porcellus, UniProt P41144) (P41144 whole entry): as above
Sequence of Mu-type opioid receptor (Homo sapiens, UniProt P35372) (P35372 whole entry): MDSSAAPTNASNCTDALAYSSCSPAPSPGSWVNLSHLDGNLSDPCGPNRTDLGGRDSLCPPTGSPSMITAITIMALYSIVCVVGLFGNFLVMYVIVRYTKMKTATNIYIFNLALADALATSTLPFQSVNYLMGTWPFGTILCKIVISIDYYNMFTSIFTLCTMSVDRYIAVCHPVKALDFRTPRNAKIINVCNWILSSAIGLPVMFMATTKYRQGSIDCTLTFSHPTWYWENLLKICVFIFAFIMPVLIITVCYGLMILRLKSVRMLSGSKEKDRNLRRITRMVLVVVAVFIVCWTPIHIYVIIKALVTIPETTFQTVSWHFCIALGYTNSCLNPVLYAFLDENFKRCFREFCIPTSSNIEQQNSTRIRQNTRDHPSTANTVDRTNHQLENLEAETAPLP
Sequence of Kappa-type opioid receptor (Homo sapiens, UniProt P41145) (P41145 whole entry): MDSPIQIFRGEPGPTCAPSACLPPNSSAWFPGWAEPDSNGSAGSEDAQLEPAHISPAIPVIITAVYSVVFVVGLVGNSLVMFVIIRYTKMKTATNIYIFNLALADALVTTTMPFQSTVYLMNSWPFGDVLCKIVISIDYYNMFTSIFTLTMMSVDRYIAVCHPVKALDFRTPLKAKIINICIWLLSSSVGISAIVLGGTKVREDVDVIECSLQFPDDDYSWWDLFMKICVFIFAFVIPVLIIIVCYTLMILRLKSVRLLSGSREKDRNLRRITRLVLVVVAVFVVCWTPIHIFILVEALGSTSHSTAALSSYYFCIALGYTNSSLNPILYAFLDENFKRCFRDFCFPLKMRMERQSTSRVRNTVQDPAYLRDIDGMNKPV

For `C[C@H]1C2Cc3cc4cc[nH]c4cc3[C@@]1(C)CCN2CC1CC1`, the Ratio in [1] was 36. Moreover, the figures for the Ki (on Mu-type opioid receptor [2]; in test [3]) were 18 nM and 7 nM, respectively.

For the compound `C[C@H]1C2Cc3ccc(Nc4ccc(Cl)cc4)cc3[C@@]1(C)CCN2CC1CC1`, the Ki on Mu-type opioid receptor [2] came out at 3 nM; in test [3], 2.5 nM. Moreover, the Ratio in [4] stood at 10.

As to `C[C@H]1C2Cc3ccc(Nc4ccc(N(C)C)cc4)cc3[C@@]1(C)CCN2CC1CC1`, the inhibitory constant (Ki) turned out to be 70 nM on Mu-type opioid receptor [2] and 8.8 nM in test [3]. For the same compound, in test [5], the Ratio came to 9.

On to `C[C@H]1C2Cc3ccc(Nc4ccc(Cl)c(Cl)c4)cc3[C@@]1(C)CCN2CC1CC1`, for which the Ratio in test [6] is 5. In addition, the Ki at Mu-type opioid receptor [2] was 8.4 nM; in [3] it was 5.7 nM.

Regarding `C[C@H]1C2Cc3ccc(N4CCCCC4)cc3[C@@]1(C)CCN2CC1CC1`, the Ki on Mu-type opioid receptor [2] came out at 95 nM; in test [7], 3600 nM. In test [8], the Ratio was found to be 12.

As for `CC[C@@]12CCN(CC3CC3)C(C(=O)c3ccc(N)cc31)[C@@H]2C` (single isomer, unassigned; (-)), the Ratio in test [9] turned out to be 7. For the same compound, the figures for the Emax (at Mu-type opioid receptor [10]; in [11]) were 10% and 110%, respectively.

Turning to `COc1ccccc1Nc1ccc2c(c1)[C@@]1(C)CCN(CC3CC3)C(C2)[C@@H]1C`, the Ratio in test [12] was determined as 45. Moreover, the inhibition constant (Ki) was determined as 8.5 nM on Mu-type opioid receptor [2] and 2.2 nM in test [3].

For the compound `C[C@H]1C2Cc3ccc(NCc4ccccc4)cc3[C@@]1(C)CCN2CC1CC1` (single isomer, unassigned; (-)), the Ratio in [13] came out at 26.

For `C[C@H]1C2Cc3ccc(Nc4ccc(C(C)(C)C)cc4)cc3[C@@]1(C)CCN2CC1CC1`, the inhibition constant Ki came to 18 nM on Mu-type opioid receptor [2] and 14 nM in test [3]. The Ratio in [14] was 4.

Regarding `C[C@H]1C2Cc3ccc(N(C)Cc4ccccc4)cc3[C@@]1(C)CCN2CC1CC1`, the Ratio in test [15] came out at 13. In [7], this compound returned an inhibition constant Ki of 570 nM.

As to `C[C@H]1C2Cc3ccc(NCCc4ccccc4)cc3[C@@]1(C)CCN2CC1CC1`, the Ratio in test [16] was determined as 15. In [7], this compound displayed an inhibitory constant (Ki) of 160 nM.

With `C[C@H]1C2Cc3ccc(NCc4ccccc4)cc3[C@@]1(C)CCN2CC1CC1` (stereo in doubt; 25), the Ratio in test [17] is 12.
